Reference: ChEMBL document CHEMBL5550111, “Design, synthesis and biological evaluation of aryloxy thiophosphoramidate triesters of anticancer nucleoside analogues” (Bioorg Med Chem, 2024)

How the values were obtained:
HT-29 [1] = experiment: Cytotoxicity against human HT-29 cells assessed as inhibition of cell viability incubated for 72 hrs by MTS assay; assay type: functional, cell-based; conditions: HT-29, 72 h
Summary of the method: (§1)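 Cells seeded at 0.5 to 100 × 10^3 per well the day before treatment, then exposed for 72 h to 9 serial concentrations (3.16-fold dilutions, top 198 μM), in duplicate. MTS added for a final 4 h at 37 °C and absorbance read. IC50 is the concentration giving 50% loss of viability. MI% is the maximum inhibition over the tested range.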

HepG2 [2] = experiment: Cytotoxicity against human HepG2 cells assessed as inhibition of cell viability incubated for 72 hrs by MTS assay; assay type: functional, cell-based; conditions: HepG2, 72 h; summary of the method: as §1
HepG2 [3] = experiment: Cytotoxicity against human HepG2 cells assessed as maximum inhibition of cell viability upto 198 uM incubated for 72 hrs by MTS assay relative to control; assay type: functional; conditions: up to 198 µM
Summary of the method: (§2)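 Cells seeded at 0.5 to 100 × 10^3 per well the day before drug addition, then exposed to compound for 72 h. MTS added afterwards, with a further 4 h at 37 °C, and absorbance read. Tested in duplicate at 9 serial 3.16-fold dilutions, top concentration 198 μM. MI% is the maximum inhibition of viability across the tested range.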

RT112/84 [4] = experiment: Cytotoxicity against human RT112/84 cells assessed as inhibition of cell viability incubated for 72 hrs by MTS assay; assay type: functional, cell-based; conditions: RT112/84, 72 h; summary of the method: as §1
NCI-H1975 = experiment: Cytotoxicity against human NCI-H1975 cells assessed as maximum inhibition of cell viability upto 198 uM incubated for 72 hrs by MTS assay relative to control; assay type: functional; conditions: up to 198 µM; summary of the method: as §2
OVCAR-3 [5] = experiment: Cytotoxicity against human OVCAR-3 cells assessed as inhibition of cell viability incubated for 72 hrs by MTS assay; assay type: functional, cell-based; conditions: OVCAR-3, 72 h; summary of the method: as §1
RT112/84 [6] = experiment: Cytotoxicity against human RT112/84 cells assessed as maximum inhibition of cell viability upto 198 uM incubated for 72 hrs by MTS assay relative to control; assay type: functional; conditions: up to 198 µM; summary of the method: as §2
MIA PaCa-2 [7] = experiment: Cytotoxicity against human MIA PaCa-2 cells assessed as inhibition of cell viability incubated for 72 hrs by MTS assay; assay type: functional, cell-based; conditions: MIA PaCa-2, 72 h; summary of the method: as §1
HT-29 [8] = experiment: Cytotoxicity against human HT-29 cells assessed as maximum inhibition of cell viability upto 198 uM incubated for 72 hrs by MTS assay relative to control; assay type: functional; conditions: up to 198 µM; summary of the method: as §2
RPMI-8226 [9] = experiment: Cytotoxicity against human RPMI-8226 cells assessed as maximum inhibition of cell viability upto 198 uM incubated for 72 hrs by MTS assay relative to control; assay type: functional; conditions: up to 198 µM; summary of the method: as §2
RPMI-8226 [10] = experiment: Cytotoxicity against human RPMI-8226 cells assessed as inhibition of cell viability incubated for 72 hrs by MTS assay; assay type: functional, cell-based; conditions: RPMI-8226, 72 h; summary of the method: as §1
MIA PaCa-2 [11] = experiment: Cytotoxicity against human MIA PaCa-2 cells assessed as maximum inhibition of cell viability upto 198 uM incubated for 72 hrs by MTS assay relative to control; assay type: functional; conditions: up to 198 µM; summary of the method: as §2
SK-MES-1 [12] = experiment: Cytotoxicity against human SK-MES-1 cells assessed as inhibition of cell viability incubated for 72 hrs by MTS assay; assay type: functional, cell-based; conditions: SK-MES-1, 72 h; summary of the method: as §1
COLO 205 [13] = experiment: Cytotoxicity against human COLO 205 cells assessed as maximum inhibition of cell viability upto 198 uM incubated for 72 hrs by MTS assay relative to control; assay type: functional; conditions: up to 198 µM; summary of the method: as §2
OVCAR-3 [14] = experiment: Cytotoxicity against human OVCAR-3 cells assessed as maximum inhibition of cell viability upto 198 uM incubated for 72 hrs by MTS assay relative to control; assay type: functional; conditions: up to 198 µM; summary of the method: as §2
SK-MES-1 [15] = experiment: Cytotoxicity against human SK-MES-1 cells assessed as maximum inhibition of cell viability upto 198 uM incubated for 72 hrs by MTS assay relative to control; assay type: functional; conditions: up to 198 µM; summary of the method: as §2
COLO 205 [16] = experiment: Cytotoxicity against human COLO 205 cells assessed as inhibition of cell viability incubated for 72 hrs by MTS assay; assay type: functional, cell-based; conditions: COLO 205, 72 h; summary of the method: as §1

Q: What does the source list for `Nc1nc(=O)n([C@H]2C[C@H](O)[C@@H](CO)O2)cc1F`?
A: IC50 (HT-29 [1]): 130 nM; IC50 (HepG2 [2]): 53.9 µM; Imax (HepG2 [3]): 67%; IC50 (RT112/84 [4]): 90 nM; Imax (NCI-H1975): 91%; IC50 (OVCAR-3 [5]): 740 nM; Imax (RT112/84 [6]): 67%; IC50 (MIA PaCa-2 [7]): 300 nM; Imax (HT-29 [8]): 83%; Imax (RPMI-8226 [9]): 100%; IC50 (RPMI-8226 [10]): 11.8 µM; Imax (MIA PaCa-2 [11]): 85%; IC50 (SK-MES-1 [12]): 90 nM; Imax (COLO 205 [13]): 88%; Imax (OVCAR-3 [14]): 58%; Imax (SK-MES-1 [15]): 67%; IC50 (COLO 205 [16]): 20 nM
